Assay results as given in ChEMBL document CHEMBL4627265, “Optimization of 8-oxoadenines with toll-like-receptor 7 and 8 activity” (Bioorg Med Chem Lett, 2020).
Active and inactive are the calls of the source. No cut-off for these calls is given here.

How the values were obtained:
Assay type in all cases: cell-based
[1] = target: Toll-like receptor 3 (Homo sapiens) (UniProt O15455); test: Agonist activity at human TLR3 expressed in HEK293 cells by SEAP reporter gene assay
Toll-like receptor 7 = target: T1, Toll-like receptor 7 (Homo sapiens, UniProt Q9NYK1); test: Agonist activity at human TLR7 expressed in HEK293 cells assessed as induction of NFKappaB activity after 24 hrs by SEAP reporter gene assay
T1 sequence (Q9NYK1 whole entry): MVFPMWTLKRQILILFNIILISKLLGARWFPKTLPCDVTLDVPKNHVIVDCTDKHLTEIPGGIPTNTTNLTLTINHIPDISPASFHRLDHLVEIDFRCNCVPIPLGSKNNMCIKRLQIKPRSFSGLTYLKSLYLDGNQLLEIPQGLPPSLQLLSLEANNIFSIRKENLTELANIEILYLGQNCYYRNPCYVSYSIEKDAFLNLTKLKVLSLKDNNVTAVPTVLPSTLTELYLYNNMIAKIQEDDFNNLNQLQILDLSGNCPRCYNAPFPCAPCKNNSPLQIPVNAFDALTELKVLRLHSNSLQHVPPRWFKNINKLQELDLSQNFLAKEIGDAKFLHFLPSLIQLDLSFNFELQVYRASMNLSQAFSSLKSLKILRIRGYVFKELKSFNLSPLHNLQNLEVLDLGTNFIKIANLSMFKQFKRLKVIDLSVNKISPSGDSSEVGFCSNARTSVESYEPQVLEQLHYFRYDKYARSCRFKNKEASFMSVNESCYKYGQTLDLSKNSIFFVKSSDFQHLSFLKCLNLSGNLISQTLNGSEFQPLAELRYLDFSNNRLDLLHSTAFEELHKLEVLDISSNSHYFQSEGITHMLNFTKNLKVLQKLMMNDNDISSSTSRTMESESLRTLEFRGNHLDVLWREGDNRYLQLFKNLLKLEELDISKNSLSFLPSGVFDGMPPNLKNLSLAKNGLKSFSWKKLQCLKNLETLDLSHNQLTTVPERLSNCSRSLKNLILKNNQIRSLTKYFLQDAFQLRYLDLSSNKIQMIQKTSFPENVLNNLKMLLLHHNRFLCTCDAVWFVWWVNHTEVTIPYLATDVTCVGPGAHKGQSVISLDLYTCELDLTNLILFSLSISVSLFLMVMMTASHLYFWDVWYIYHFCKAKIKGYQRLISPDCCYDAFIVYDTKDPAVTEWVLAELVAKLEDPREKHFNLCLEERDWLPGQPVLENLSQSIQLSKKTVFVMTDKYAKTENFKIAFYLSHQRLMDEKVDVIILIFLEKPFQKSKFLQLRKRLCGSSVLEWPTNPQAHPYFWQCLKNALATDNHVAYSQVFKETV
How it was run: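 HEK293 cells stably transfected with hTLR7 or hTLR8 plus an NFκB-driven SEAP reporter, treated 24 h with compound over a μM range; SEAP secretion read out. EC50 as mean ± SD of three (TLR7) or four (TLR8) independent experiments.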

[2] = target: T2, Toll-like receptor 7 (Homo sapiens) (UniProt Q9NYK1); test: Agonist activity at TLR7 in human PBMC assessed as IFNalpha stimulation at 10 uM
T2 sequence (whole entry): T1 sequence (Q9NYK1 whole entry)
How it was run: (§1)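 IFNα secretion by hPBMCs across a μM dose range; MEC = lowest dose tested inducing cytokine, PC = dose giving highest level, PL = peak level at 10 μM. Data representative of one of three independent donors.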

[3] = target: T3, Toll-like receptor 9 (Homo sapiens) (UniProt Q9NR96); test: Agonist activity at human TLR9 expressed in HEK293 cells by SEAP reporter gene assay
T3 sequence (whole entry): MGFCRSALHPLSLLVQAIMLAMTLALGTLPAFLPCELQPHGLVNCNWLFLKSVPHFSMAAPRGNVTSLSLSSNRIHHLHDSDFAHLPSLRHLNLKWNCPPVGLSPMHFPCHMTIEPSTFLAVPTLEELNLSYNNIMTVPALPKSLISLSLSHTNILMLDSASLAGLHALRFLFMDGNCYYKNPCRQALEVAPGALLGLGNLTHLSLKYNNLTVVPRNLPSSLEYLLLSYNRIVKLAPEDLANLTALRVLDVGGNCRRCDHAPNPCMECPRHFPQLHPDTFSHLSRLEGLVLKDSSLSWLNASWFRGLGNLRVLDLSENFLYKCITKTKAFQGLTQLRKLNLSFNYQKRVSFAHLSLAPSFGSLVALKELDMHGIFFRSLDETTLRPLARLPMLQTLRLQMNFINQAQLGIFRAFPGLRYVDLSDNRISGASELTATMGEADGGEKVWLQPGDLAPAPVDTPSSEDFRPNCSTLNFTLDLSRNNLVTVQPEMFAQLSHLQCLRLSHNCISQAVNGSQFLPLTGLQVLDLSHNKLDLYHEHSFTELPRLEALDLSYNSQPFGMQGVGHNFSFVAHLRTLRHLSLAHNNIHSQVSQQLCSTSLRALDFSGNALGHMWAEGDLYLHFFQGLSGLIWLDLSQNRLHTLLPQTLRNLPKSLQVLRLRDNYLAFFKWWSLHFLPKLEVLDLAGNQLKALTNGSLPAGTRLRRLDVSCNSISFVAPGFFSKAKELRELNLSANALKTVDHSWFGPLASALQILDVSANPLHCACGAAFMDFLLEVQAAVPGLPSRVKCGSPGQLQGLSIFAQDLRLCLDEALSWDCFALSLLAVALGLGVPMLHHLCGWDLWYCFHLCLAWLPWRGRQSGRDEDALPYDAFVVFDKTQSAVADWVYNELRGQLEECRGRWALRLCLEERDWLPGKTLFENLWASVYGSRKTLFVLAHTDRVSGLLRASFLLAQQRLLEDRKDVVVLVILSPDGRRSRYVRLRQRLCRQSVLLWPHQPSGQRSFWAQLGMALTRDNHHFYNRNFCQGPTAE

[4] = target: T2, Toll-like receptor 7 (Homo sapiens); test: Agonist activity at TLR7 in human PBMC assessed as induction of plasmacytoid dendritic cell maturation by measuring increase in HLA-DR level at 0.1 uM after 6 hrs by flow cytometry relative to control
How it was run: (§2)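 hPBMCs stimulated 6 h at a single 0.1 μM dose; HLA-DR, MHC-I, CD80 and CD86 on mDCs and pDCs measured by flow cytometry, expressed as fold change versus unstimulated cells. Mean ± SD of three independent experiments in three different donors.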

[5] = target: T2, Toll-like receptor 7 (Homo sapiens); test: Agonist activity at TLR7 in human PBMC assessed as induction of plasmacytoid dendritic cell maturation by measuring increase in MHC-1 level at 0.1 uM after 6 hrs by flow cytometry relative to control; how it was run: as §2
[6] = target: T2, Toll-like receptor 7 (Homo sapiens); test: Agonist activity at TLR7 in human PBMC assessed as induction of plasmacytoid dendritic cell maturation by measuring increase in CD86 level at 0.1 uM after 6 hrs by flow cytometry relative to control; how it was run: as §2
[7] = target: T4, Toll-like receptor 8 (Homo sapiens) (UniProt Q9NR97); test: Agonist activity at TLR8 in human PBMC assessed as induction of myeloid dendritic cell maturation by measuring HLA-DR level at 0.1 uM after 6 hrs by flow cytometry; how it was run: as §2
T4 sequence (whole entry): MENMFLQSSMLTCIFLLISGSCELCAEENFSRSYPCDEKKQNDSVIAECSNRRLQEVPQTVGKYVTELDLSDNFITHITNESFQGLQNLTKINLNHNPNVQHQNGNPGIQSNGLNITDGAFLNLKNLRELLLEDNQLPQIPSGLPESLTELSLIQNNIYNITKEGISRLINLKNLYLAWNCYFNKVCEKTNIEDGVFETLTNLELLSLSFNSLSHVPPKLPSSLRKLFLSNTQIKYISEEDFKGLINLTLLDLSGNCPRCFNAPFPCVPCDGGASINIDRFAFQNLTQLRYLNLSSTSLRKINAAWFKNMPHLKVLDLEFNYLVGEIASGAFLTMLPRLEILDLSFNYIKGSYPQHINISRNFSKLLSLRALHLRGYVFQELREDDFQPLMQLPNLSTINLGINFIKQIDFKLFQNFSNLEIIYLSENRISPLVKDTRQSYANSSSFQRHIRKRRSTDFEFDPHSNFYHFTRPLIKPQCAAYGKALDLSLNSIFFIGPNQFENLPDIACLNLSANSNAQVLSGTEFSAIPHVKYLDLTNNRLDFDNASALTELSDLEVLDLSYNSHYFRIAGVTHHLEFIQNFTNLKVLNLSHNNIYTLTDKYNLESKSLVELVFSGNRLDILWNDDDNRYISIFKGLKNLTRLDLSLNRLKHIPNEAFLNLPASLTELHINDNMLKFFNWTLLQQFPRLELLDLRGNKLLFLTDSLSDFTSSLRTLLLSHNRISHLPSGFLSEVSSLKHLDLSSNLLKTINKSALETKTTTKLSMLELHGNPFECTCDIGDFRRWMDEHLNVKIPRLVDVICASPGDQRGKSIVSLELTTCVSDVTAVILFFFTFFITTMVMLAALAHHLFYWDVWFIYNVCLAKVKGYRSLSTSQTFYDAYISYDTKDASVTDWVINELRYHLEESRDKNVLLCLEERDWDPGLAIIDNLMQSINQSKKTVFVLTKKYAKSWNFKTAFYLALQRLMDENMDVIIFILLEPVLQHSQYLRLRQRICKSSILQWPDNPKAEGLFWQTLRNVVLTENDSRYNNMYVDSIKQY

[8] = target: T2, Toll-like receptor 7 (Homo sapiens); test: Agonist activity at TLR7 in human PBMC assessed as induction of plasmacytoid dendritic cell maturation by measuring CD86 level at 0.1 uM after 6 hrs by flow cytometry; how it was run: as §2
[9] = target: TLR7 and TLR8 (Homo sapiens) (UniProt Q9NYK1+Q9NR97); test: Agonist activity at TLR7/TLR8 in human PBMC assessed as IFN alpha level; how it was run: as §1
[10] = target: T2, Toll-like receptor 7 (Homo sapiens); test: Agonist activity at TLR7 in human PBMC assessed as induction of plasmacytoid dendritic cell maturation by measuring CD80 level at 0.1 uM after 6 hrs by flow cytometry; how it was run: as §2
[11] = target: T4, Toll-like receptor 8 (Homo sapiens); test: Agonist activity at TLR8 in human PBMC assessed as induction of myeloid dendritic cell maturation by measuring CD86 level at 0.1 uM after 6 hrs by flow cytometry; how it was run: as §2
[12] = target: T4, Toll-like receptor 8 (Homo sapiens); test: Agonist activity at TLR8 in human PBMC assessed as TNFalpha level
How it was run: (§3)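 TNFα secretion by hPBMCs across a μM dose range; MEC = lowest dose tested inducing cytokine, PC = dose giving highest level, PL = peak level at 10 μM. Data representative of one of three independent donors.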

[13] = target: T4, Toll-like receptor 8 (Homo sapiens); test: Agonist activity at TLR8 in human PBMC assessed as TNFalpha level at 10 uM; how it was run: as §3

Sequence of Toll-like receptor 3 (Homo sapiens) (O15455 whole entry): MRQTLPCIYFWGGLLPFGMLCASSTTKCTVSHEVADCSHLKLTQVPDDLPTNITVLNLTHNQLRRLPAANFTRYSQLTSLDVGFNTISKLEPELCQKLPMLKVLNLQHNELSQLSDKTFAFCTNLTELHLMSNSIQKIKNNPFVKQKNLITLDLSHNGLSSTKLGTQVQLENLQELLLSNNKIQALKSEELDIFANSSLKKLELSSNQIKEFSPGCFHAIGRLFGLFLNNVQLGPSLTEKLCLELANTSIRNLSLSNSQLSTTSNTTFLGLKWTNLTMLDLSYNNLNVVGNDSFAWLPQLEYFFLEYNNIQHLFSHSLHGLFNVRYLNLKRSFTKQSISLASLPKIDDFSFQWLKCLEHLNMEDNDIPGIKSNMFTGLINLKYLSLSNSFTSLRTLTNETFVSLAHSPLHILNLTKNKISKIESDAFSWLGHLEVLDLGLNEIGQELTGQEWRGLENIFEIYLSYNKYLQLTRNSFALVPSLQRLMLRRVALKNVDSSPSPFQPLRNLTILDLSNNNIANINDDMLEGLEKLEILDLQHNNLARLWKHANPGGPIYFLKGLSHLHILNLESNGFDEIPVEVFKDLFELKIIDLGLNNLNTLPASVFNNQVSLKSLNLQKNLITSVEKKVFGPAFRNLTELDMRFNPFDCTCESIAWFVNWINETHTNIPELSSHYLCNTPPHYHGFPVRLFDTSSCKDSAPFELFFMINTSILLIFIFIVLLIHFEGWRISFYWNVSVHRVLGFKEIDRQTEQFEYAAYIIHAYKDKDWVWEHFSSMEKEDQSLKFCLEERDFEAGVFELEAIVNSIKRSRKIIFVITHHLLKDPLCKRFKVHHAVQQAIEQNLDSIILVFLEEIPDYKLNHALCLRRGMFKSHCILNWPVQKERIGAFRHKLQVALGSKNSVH

Structure (SMILES) | Activity [1] | EC50 (Toll-like receptor 7) | Activity [2] | Activity [3] | fold change (FC) [4] | fold change (FC) [5] | fold change (FC) [6] | Activity [7] | Activity [8] | Activity [10] | Activity [11] | ECmax [9] | MEC [9] | MEC [12] | Activity [13]
CCCCOc1nc(N)c2[nH]c(=O)n(CCCCCC3CCNCC3)c2n1 | – | 0.45 µM | 4680 pg/mL | – | 1.7 to 2.3 | 1.7 to 2.3 | – | – | – | – | – | – | – | – | –
CCCCOc1nc(N)c2[nH]c(=O)n(CC3CCN(CCN)CC3)c2n1 | – | 30 µM | 3040 pg/mL | – | 1.5 to 1.7 | 1.5 to 1.7 | 1.7 to 2.3 | – | inactive | inactive | – | – | – | – | –
CCC[C@H](C)Oc1nc(N)c2[nH]c(=O)n(CCCCCC3CCNCC3)c2n1 | – | 0.24 µM | 2640 pg/mL | – | 1.7 to 2.3 | 1.7 to 2.3 | – | – | – | – | – | – | – | – | –
COCCOc1nc(N)c2[nH]c(=O)n(Cc3ccccc3)c2n1 | – | 1.17 µM | 1440 pg/mL | – | – | – | – | – | – | – | – | 0.08 µM | 0.08 µM | 2 µM | 1660 pg/mL
CCCCNc1nc(N)c2[nH]c(=O)n(CC3CCNCC3)c2n1 | – | 40 µM | 5980 pg/mL | – | – | – | – | – | – | – | – | – | – | – | –

Further compounds by falling EC50 (Toll-like receptor 7), results first:

Activity [1] | EC50 (Toll-like receptor 7) | Activity [2] | Activity [3] | fold change (FC) [4] | fold change (FC) [5] | fold change (FC) [6] | Activity [7] | Activity [8] | Activity [10] | Activity [11] | Structure (SMILES) | ECmax [9] | MEC [9] | MEC [12] | Activity [13]
inactive | 35.8 µM | 6210 pg/mL | inactive | 1.2 to 2.4 | 1.2 to 2.4 | – | – | inactive | inactive | – | CCC[C@@H](C)Oc1nc(N)c2[nH]c(=O)n(CC3CCNCC3)c2n1 | – | – | – | –
– | 23.1 µM | 4730 pg/mL | – | 1.5 to 1.7 | 1.5 to 1.7 | 1.7 to 2.3 | inactive | inactive | inactive | inactive | CCCCOc1nc(N)c2[nH]c(=O)n(CC3CCN(CCO)CC3)c2n1 | 0.4 µM | 0.4 µM | 10 µM | 2740 pg/mL
inactive | 19.8 µM | 5900 pg/mL | inactive | 1.2 to 2.4 | 1.2 to 2.4 | 1.4 | – | – | – | – | CCCCOc1nc(N)c2[nH]c(=O)n(CC3CCNCC3)c2n1 | – | – | – | –
– | 6.71 µM | 4420 pg/mL | – | – | – | – | – | – | – | – | CCC[C@H](C)Oc1nc(N)c2[nH]c(=O)n(CC3CCN(CCN)CC3)c2n1 | – | – | – | –
inactive | 2.68 µM | 5470 pg/mL | inactive | 1.2 to 2.4 | 1.2 to 2.4 | 2 | – | – | – | – | CCC[C@H](C)Oc1nc(N)c2[nH]c(=O)n(CC3CCNCC3)c2n1 | – | – | – | –
